Measurements from different studies.
Each line is one published result; the experiments were not run side by side.
Target: Protein kinase C epsilon type (PRKCE, Homo sapiens, UniProt Q02156)
Residues used in one study (Q02156 1-737): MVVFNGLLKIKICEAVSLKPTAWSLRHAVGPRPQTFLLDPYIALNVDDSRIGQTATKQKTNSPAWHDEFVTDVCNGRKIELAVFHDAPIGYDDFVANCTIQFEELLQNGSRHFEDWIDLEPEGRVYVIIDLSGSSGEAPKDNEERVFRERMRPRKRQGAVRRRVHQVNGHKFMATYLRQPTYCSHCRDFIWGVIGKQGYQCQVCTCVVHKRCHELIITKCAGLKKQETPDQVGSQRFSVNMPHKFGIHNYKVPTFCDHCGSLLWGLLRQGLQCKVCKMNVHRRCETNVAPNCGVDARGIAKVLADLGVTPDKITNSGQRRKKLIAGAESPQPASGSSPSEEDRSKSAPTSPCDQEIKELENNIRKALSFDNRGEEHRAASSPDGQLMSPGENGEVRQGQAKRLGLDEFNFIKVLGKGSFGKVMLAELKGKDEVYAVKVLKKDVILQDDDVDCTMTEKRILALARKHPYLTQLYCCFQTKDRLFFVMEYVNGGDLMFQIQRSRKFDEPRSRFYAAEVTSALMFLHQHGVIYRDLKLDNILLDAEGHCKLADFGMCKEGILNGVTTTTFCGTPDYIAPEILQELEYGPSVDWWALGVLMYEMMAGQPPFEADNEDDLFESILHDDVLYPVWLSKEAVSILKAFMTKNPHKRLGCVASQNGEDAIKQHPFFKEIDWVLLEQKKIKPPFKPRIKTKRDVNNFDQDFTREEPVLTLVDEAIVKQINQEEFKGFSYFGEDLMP

Cn1cncc1[C@](O)(COc1ccc(C#N)cc1-c1ccc(OC(F)(F)F)cc1)c1ccc(C#N)cc1  remaining binding (cell-free assay, competition with immobilised ligand; 1 µM): 79%
O=c1[nH]c2ccccc2n1C1CCN(Cc2ccc(-c3[nH]c4cc5ncnc5cc4nc3-c3ccccc3)cc2)CC1  remaining signal (cell-free assay; 0.5 µM): 109%
C#Cc1n[nH]c2c(-c3cn([C@@H](C)c4ccccn4)c(=O)[nH]c3=O)cc(F)cc12  inhibition (enzyme activity, inhibitor; 0.1 µM): 4.1%
CC(C)(C)c1cc(C=C(C#N)C#N)cc(Br)c1O  remaining activity (enzyme activity, inhibitor; 0.5 µM): 108%
Cn1cc(-c2cccc(N3CCc4c(sc5c4CC(C)(C)C5)C3=O)c2CO)cc(Nc2ccncn2)c1=O  inhibition (enzyme activity, inhibitor; 1 µM): 1%
COc1ncccc1-c1cnn2ccc(N3CCN(C(=O)OC(C)C)CC3)nc12  remaining binding (binding, competition with immobilised ligand; 1 µM): 76%
Cn1cc(-c2cc(F)cc(N3CCn4c(cc5c4CCCC5)C3=O)c2CO)cc(Nc2ccc(N3CCN(C4COC4)CC3)cn2)c1=O  inhibition (enzyme activity, inhibitor; 0.1 µM): -4%
COc1cc(Nc2ncc(F)c(Nc3ccc4c(n3)NC(=O)C(C)(C)O4)n2)cc(OC)c1OC  inhibition (binding; 10 µM): 73%
